Calls of active or inactive are those of the source. The rule behind the calls is not given here.
What was measured:
[1] = molecular target: T1, Polyunsaturated fatty acid 5-lipoxygenase (Rattus norvegicus, UniProt P12527); assay: Inhibition of 5-lipoxygenase (5-lo) in intact rat polymorphonuclear leukocyte RPMNL
T1 sequence (P12527 whole entry): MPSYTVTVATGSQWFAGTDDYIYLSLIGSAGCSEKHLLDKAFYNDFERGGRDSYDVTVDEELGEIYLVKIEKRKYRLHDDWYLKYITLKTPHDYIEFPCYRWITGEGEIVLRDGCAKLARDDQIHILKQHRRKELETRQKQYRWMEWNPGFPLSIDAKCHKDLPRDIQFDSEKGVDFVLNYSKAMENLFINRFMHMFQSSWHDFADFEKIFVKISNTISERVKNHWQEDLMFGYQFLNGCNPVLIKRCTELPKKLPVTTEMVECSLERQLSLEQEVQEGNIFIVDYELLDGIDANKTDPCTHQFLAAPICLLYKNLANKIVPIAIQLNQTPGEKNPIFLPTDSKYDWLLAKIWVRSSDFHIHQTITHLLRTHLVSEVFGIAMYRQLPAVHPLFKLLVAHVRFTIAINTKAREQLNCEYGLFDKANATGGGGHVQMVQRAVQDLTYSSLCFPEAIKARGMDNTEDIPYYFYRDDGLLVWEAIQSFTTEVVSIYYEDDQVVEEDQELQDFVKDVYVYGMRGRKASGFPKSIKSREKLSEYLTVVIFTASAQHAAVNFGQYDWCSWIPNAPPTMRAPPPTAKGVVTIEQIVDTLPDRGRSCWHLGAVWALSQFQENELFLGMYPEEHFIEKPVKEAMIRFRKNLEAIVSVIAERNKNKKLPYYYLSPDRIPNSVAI
How it was run: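 Pleural PMNL from carrageenan-injected male Sprague-Dawley rats (200-250 g). Erythrocytes lysed with water, cells washed and held in HEPES/Earle's salts pH 7.0 with 1 mg/mL BSA. 5×10^6 cells preincubated 15 min at 37 °C with compound or DMSO (final 2%). Stimulated with A23187 (final 8.3 μM) for 10 min, stopped on ice. Methanol extracts assayed for LTB₄ by HPLC.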

[2] = molecular target: T1, Polyunsaturated fatty acid 5-lipoxygenase; assay: In vitro inhibition of 5-lipoxygenase (5-lo) from the 20000 g supernatant of RBI-1 cells; assay type: cell-based
[3] = molecular target: T2, Polyunsaturated fatty acid 5-lipoxygenase (Homo sapiens, UniProt P09917); assay: The compound was tested for the inhibition of 5-lipoxygenase (5-lo) in human whole blood (HWBL); assay type: tissue-based
T2 sequence (P09917 whole entry): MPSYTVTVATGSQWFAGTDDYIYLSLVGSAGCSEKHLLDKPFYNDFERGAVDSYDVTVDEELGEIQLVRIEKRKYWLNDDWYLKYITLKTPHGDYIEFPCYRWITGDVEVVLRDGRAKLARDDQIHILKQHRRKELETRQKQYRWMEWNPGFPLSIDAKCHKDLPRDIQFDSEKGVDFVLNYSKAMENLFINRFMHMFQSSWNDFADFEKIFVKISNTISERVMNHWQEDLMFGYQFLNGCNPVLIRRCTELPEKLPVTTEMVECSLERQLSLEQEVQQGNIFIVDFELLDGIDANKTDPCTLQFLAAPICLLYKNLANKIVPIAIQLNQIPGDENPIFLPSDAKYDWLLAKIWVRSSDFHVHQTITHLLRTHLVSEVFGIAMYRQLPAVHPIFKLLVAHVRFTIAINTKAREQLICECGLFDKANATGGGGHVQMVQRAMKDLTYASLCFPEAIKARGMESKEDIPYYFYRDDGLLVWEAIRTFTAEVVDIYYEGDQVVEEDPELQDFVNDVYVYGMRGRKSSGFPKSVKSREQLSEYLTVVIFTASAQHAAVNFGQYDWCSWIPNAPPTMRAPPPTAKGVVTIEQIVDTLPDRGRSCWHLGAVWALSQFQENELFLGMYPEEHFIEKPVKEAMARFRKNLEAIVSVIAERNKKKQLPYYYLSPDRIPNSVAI
How it was run: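 Heparinized (20 units/mL) human blood preincubated 15 min at 37 °C with compound or vehicle. Challenged with A23187 in DMSO (final 50 μM) for 30 min, then chilled and centrifuged. Plasma extracted with 4 volumes methanol for at least 2 h at 3 °C. LTB₄ measured by RIA or EIA.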

[4] = molecular target: T3, Polyunsaturated fatty acid 5-lipoxygenase (Rattus norvegicus) (UniProt P12527); assay: The compound was tested for the in vitro inhibition of 5-lipoxygenase (5-lo) from the 20000 g supernatant of RBI-1 cells at a concentration of 30 uM; assay type: cell-based
T3 sequence (whole entry): T1 sequence (P12527 whole entry)
How it was run: (§1)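 20000g supernatant of homogenized RBL-1 cells (7.5 × 10⁶ cell equiv/mL) preincubated 20 min at 37 °C with inhibitor or 2% Me₂SO vehicle in pH 6.8 BES/PIPES buffer with EDTA, NaCl, 0.7 mM CaCl₂. Reaction started with 66 μM [¹⁴C]arachidonic acid. [¹⁴C]-5-HETE counted by scintillation, corrected for [³H]-5-HETE recovery.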

[5] = molecular target: T4, Arachidonate 12-lipoxygenase (Rattus norvegicus) (UniProt Q02759); assay: The compound was tested for the in vitro inhibition of platelet 12-lipoxygenase at a concentration of 100 uM
T4 sequence (whole entry): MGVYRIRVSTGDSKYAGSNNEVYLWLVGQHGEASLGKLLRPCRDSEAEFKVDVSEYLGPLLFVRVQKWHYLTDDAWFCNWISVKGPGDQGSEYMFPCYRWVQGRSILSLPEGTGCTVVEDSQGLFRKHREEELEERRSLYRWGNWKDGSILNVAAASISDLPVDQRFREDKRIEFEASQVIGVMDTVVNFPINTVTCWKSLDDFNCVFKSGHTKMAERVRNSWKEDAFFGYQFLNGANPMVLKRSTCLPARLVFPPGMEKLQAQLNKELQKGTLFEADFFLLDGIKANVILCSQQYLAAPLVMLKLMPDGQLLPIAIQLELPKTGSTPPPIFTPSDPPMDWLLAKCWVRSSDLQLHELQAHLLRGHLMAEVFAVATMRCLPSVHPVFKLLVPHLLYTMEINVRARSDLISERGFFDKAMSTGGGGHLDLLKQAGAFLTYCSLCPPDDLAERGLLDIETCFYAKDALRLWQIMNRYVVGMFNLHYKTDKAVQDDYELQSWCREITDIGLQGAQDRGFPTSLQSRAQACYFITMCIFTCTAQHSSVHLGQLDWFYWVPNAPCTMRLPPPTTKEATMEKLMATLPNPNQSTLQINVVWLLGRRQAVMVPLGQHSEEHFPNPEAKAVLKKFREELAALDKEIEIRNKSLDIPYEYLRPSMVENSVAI

[6] = test system: 15-lipoxygenase (Glycine max); assay: The compound was tested for the in vitro inhibition of 15-lipoxygenase of soybean at a concentration of 100 uM; settings: at 100 µM
[7] = test system: cyclooxygenase (Ovis aries); assay: The compound was tested for the in vitro inhibition of Prostaglandin G/H synthase of sheep seminal vesicle at a concentration of 100 uM
[8] = molecular target: T3, Polyunsaturated fatty acid 5-lipoxygenase (Rattus norvegicus); assay: The compound was tested for the in vitro inhibition of 5-lipoxygenase from the 20000 g supernatant of RBI-1 cells; NS indicates nonsignificant inhibition at 32 uM concentration; assay type: cell-based; how it was run: as §1
[9] = molecular target: T3, Polyunsaturated fatty acid 5-lipoxygenase (Rattus norvegicus); assay: The compound was tested for the in vitro inhibition of 5-lipoxygenase (5-lo) from the 20000 g supernatant of RBI-1 cells; NS indicates nonsignificant inhibition at 32 uM concentration; assay type: cell-based; how it was run: as §1

CCCc1sc(-c2ccccc2)nc1OC(=O)Nc1ccccc1
IC50 [1]: 1000 nM
IC50 [2]: 460 nM

CC(=O)Oc1nc(-c2ccccc2)sc1-c1ccccc1
IC50 [2]: 400 nM
IC50 [3]: 450 nM

Cc1sc(-c2cc[nH]n2)nc1O
IC50 [2]: 31000 nM

CC(=O)Oc1nc(-c2ccc(-c3ccccc3)cc2)sc1-c1ccccc1
IC50 [1]: 900 nM
IC50 [2]: 1400 nM

CCCc1sc(-c2ccccc2)nc1OC(=O)OCc1ccccc1
IC50 [1]: 1200 nM
IC50 [2]: 2800 nM

CC(=O)c1ccc(-c2nc(O)c(C)s2)cc1
IC50 [2]: 1400 nM

Oc1nc(-c2ccncc2)sc1-c1ccccc1
IC50 [2]: 540 nM

Cc1ccc(-c2nc(O)c(C)s2)cc1
IC50 [1]: 1200 nM

COc1ccc(-c2nc(O)c(C)s2)cc1
IC50 [2]: 1100 nM

Cc1sc(-c2ccco2)nc1O
IC50 [2]: 2400 nM

CCCCNC(=O)Oc1nc(-c2ccccc2)sc1CCC
IC50 [1]: 800 nM
IC50 [2]: 24000 nM
IC50 [3]: 5500 nM

CC(=O)Oc1nc(-c2ccc(C(=O)O)cc2)sc1C
IC50 [2]: 14000 nM

CCOC(=O)c1sc(-c2ccccc2)nc1O
inhibition [4]: 17%

CCCc1sc(-c2ccccc2)nc1OC(=O)NC
IC50 [1]: 400 nM
IC50 [2]: 8800 nM
IC50 [3]: 5100 nM

Cc1sc(-c2ccccn2)nc1O
IC50 [2]: 2100 nM

CCCCCC(=O)Oc1nc(-c2ccccc2)sc1-c1ccccc1
IC50 [1]: 500 nM
IC50 [2]: 1300 nM

CCCCCC/C(O)=C\C/C=C\C/C=C\C=C\CCCCC(=O)O
IC50 [2]: 7300 nM

Oc1nc(-c2ccccc2)sc1CCc1ccccc1
inhibition [5]: 3%
inhibition [6]: 34%
inhibition [7]: 11%

Cc1sc(-c2ccncc2)nc1O
IC50 [2]: 14000 nM

Cc1sc(-c2cnc3ccccc3c2)nc1O
IC50 [2]: 16000 nM

Cc1sc(-c2ccc(C(=O)O)cc2)nc1O
IC50 [2]: 30000 nM

Cc1sc(N)nc1O
inhibition [8]: inactive

Cc1sc(-c2ccc(C(N)=O)cc2)nc1O
IC50 [2]: 4800 nM

Cc1sc(-c2ccc(-c3ccccc3)cc2)nc1O
inhibition [4]: 40%

O=C(O)Cc1sc(-c2ccccc2)nc1O
inhibition [4]: 24%

Cc1sc(-c2cccs2)nc1O
IC50 [2]: 1400 nM

CCCCc1sc(-c2ccccc2)nc1O
IC50 [2]: 18000 nM

CCOC(=O)Cc1nc(O)c(C)s1
inhibition [9]: inactive

COc1nc(-c2ccccc2)sc1-c1ccccc1
inhibition [9]: inactive

Cc1sc(-c2ccc(SC(F)(F)F)cc2)nc1O
IC50 [2]: 2700 nM

CCCCc1sc(-c2ccccc2)nc1OC(C)=O
IC50 [1]: 500 nM

CCCc1sc(-c2ccccc2)nc1OC(C)=O
IC50 [1]: 660 nM
IC50 [2]: 530 nM

Cc1sc(-c2ccc([N+](=O)[O-])cc2)nc1O
IC50 [2]: 1600 nM

Cc1sc(-c2ccc(C(F)(F)F)cc2)nc1O
IC50 [2]: 2500 nM

CCCCC(=O)Oc1nc(-c2ccccc2)sc1-c1ccccc1
IC50 [2]: 9100 nM

Cc1ccc(-c2nc(O)c(-c3ccccc3)s2)cc1
IC50 [2]: 800 nM
IC50 [3]: 740 nM

CCOC(=O)c1nc(O)c(C)s1
inhibition [9]: inactive

Oc1nc(-c2cccnc2)sc1-c1ccccc1
IC50 [2]: 1100 nM
IC50 [3]: 2900 nM

O=C(O)c1ccc(-c2nc(O)c(-c3ccccc3)s2)cc1
IC50 [2]: 1200 nM

COc1ccc(-c2nc(O)c(-c3ccccc3)s2)cc1
inhibition [5]: 6%
inhibition [6]: 22%
IC50 [1]: 450 nM
inhibition [7]: 25%
IC50 [2]: 370 nM
IC50 [3]: 2400 nM

COC(=O)Cc1sc(-c2ccccc2)nc1O
IC50 [1]: 2100 nM

Oc1nc(-c2ccc(-c3ccccc3)cc2)sc1-c1ccccc1
IC50 [2]: 2200 nM

Cc1sc(C(=O)O)nc1O
inhibition [9]: inactive

CCCCC/C=C/C/C=C/C/C=C/C/C=C/CCCC(=O)NO
IC50 [2]: 2200 nM

Cc1sc(-c2ccc(S(N)(=O)=O)cc2)nc1O
IC50 [2]: 2200 nM

Cc1sc(NN)nc1O
inhibition [8]: inactive

Oc1sc(-c2ccccc2)nc1-c1ccccc1
IC50 [2]: 6900 nM

Cc1nc(O)c(-c2ccccc2)s1
IC50 [2]: 700 nM
IC50 [3]: 5100 nM

Oc1nc(-c2ccc(F)cc2)sc1-c1ccccc1
inhibition [5]: 0%
inhibition [6]: 16%
inhibition [7]: 20%
IC50 [2]: 500 nM
IC50 [3]: 470 nM

Cc1nc(O)c(C)s1
inhibition [8]: inactive

CCCc1sc(-c2ccccc2)nc1OS(C)(=O)=O
inhibition [9]: inactive

Cc1sc(-c2ccc(N)cc2)nc1O
IC50 [2]: 15000 nM

CCCc1sc(-c2ccccc2)nc1OC(=O)OCC
IC50 [1]: 700 nM
IC50 [3]: 4500 nM

Nc1nc(-c2ccccc2)sc1-c1ccccc1
inhibition [9]: inactive

From ChEMBL document CHEMBL1125582, “4-hydroxythiazole inhibitors of 5-lipoxygenase” (J Med Chem, 1991)
